T cell HTS = T cell immune modulators affecting CD8 T cell-vesicle binding; 330,000 compounds, 0.068% hits; 2C CD8+ T cell-vesicle binding, flow cytometry; hits give low values; response (vesicle binding), % at 7 µM;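 active = response, share of CD8 T cells binding vesicles, and their 90th percentile fluorescence all below set limits, cut at about 80% in these data, passing the limit was not always enough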;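 also: values below 100% mean blocked vesicle binding to the CD8+ T cells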
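Incubation: binding step 1.5 h, 37 °C, antibody labelling 20 min, ice; system: murine 2C transgenic CD8+ T lymphocytes; technique: cytometric PE anti-B7-1 and Alexa647 anti-CD8 signals after 1% paraformaldehyde fixation; also added: QL9-charged Drosophila Ld/ICAM-1/B7-1 vesicles; control set: naked versus QL9-loaded vesicles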
V-ATPase pHluor = alters yeast V-ATPase proton transport; response, % at 10 µM; AID 504577; 350,000 compounds, 0.37% hits; S. cerevisiae, pHLuorin cytosolic pH fluorescence; in the data active = response mostly above about 7.3%, no sharp cut-off; inactive = mostly below about 5.4%; also: actives read high
XiGFP reactiv = reactivates the inactive X chromosome in mouse fibroblasts | XiGFP mouse fibroblasts, % GFP-positive cells imaging, 3 d; cells co-treated with 5-aza-dC sensitizer; scaled so ellipticine positive control = 100% | 360,000 compounds, 0.055% hits | AID 743238 | activation, % at 7.58 µM;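 active = mean normalized replicate activation at least 10% and every replicate at or above 10%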;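 also: 0% = median of on-plate neutral control wells and 100% = ellipticine 6 µM median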
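Material: XiGFP fibroblasts, SV40-immortalized. Buffer or medium: DMEM plus 5-aza-dC sensitizer. Compound: single concentration per compound, delivered by pin transfer. Times: 3 days compound exposure. Controls: ellipticine 6 µM.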
NTR1 agonist = NTR1 (human) agonism | P30989 | NTR1-U2OS beta-arrestin-GFP spot imaging, agonist mode | activation, % at 20 µM | 330,000 compounds, 0.17% hits | AID 493036;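 active = activation at or above 40% of the spot to cytoplasm intensity ratio, with at least 20 cells analyzed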;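 also: 0% = DMSO without peptide and 100% = 100 nM NTR1 peptide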
Target sequence (P30989 whole entry, looked up): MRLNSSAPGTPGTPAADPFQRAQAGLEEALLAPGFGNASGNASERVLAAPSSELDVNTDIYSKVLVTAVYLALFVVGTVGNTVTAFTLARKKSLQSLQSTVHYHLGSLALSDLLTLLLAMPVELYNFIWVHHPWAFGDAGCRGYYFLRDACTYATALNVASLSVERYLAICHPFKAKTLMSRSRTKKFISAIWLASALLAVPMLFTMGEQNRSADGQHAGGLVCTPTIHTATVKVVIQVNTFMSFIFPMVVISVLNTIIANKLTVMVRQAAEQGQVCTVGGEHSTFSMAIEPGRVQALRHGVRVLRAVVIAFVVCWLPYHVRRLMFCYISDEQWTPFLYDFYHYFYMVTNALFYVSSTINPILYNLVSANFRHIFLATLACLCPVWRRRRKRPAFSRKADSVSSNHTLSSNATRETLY
Arrestin-AP2 inh = blocks beta-arrestin peptide binding to AP2 adaptin; inhibition, % at 10 µM; AID 504490; 340,000 compounds, 0.31% hits; FITC-arrestin peptide / GST-AP2 beads, flow cytometry; AP2 beta2 appendage carries R879A mutation;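 active = inhibition above a set limit, near 3 SD of compounds lacking own fluorescence, cut at about 54% in these data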;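 also: plate controls were DMSO wells for no effect and 5 µM unlabelled arrestin peptide for full effect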
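System: GST-tagged AP2 beta2-adaptin appendage (R879A) on 4 µm glutathione beads / Reagent: FITC-arrestin peptide, 50 nM / Detection: HyperCyt-sampled flow cytometry, FL1 channel, ex 488/em 535 nm / Timing: 12 min plus 1 h, RT / Buffer or medium: PBS plus Tween 20 (0.05%) and BSA (0.1%)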
MIN6 prolif = induces beta-cell replication in MIN6 cells; proliferation, % at 10 µM; 330,000 compounds, 0.29% hits; MIN6 cells proliferation, ATPlite luminescence, 48 h; cells starved in 0.2% serum; 100% = growth in 10% serum; AID 2380;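 active = compounds whose signal lies at least 3.5 SD above the mean of all wells on their plate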;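 also: 0% = DMSO-treated cells in low-serum medium and 100% = 10% serum control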
Arr AP2 CP1 = inhibitors of human beta-arrestin and AP2 interaction | shares compounds with Arrestin-AP2 inh | GST-AP2 beads, FITC arrestin peptide binding, flow cytometry; GST-fused beta2-adaptin appendage, R879A mutant | inhibition, % at 10 µM | 1,300 compounds, 2% hits;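 active = inhibition above a set limit, roughly 3 SD of non-fluorescent compound noise, cut at about 38% in these data; inactive = inhibition at or below that limit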;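 also: loss of bead fluorescence from 50 nM FITC arrestin peptide bound to appendage; 0% = negative control wells and 100% = excess unlabelled arrestin peptide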
GST-FITC bead = counter-screen for beta-arrestin AP2 inhibitors: GST-GSH bead binding; shares compounds with Arrestin-AP2 inh; GST-fluorescein binding to GSH beads, fluorescence; AID 588338; 1,300 compounds, 2% hits; inhibition, % at 10 µM;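 active = inhibition above 50%, about 3 SD of the inhibition seen with non-fluorescent compounds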;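 also: fluorescein maleimide labelled GST captured on 4 micron glutathione beads; higher means more loss of bead fluorescence from quenching or blocked binding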
* hit, by the source's call; i = inactive; nt = not tested or not shown. This is a sample that favours compounds with a hit; in the whole collection about 0.89% have one here.

SMILES | T cell HTS | V-ATPase pHluor | XiGFP reactiv | NTR1 agonist | Arrestin-AP2 inh | MIN6 prolif | Arr AP2 CP1 | GST-FITC bead
COc1ccccc1CCN1CCCC(CN(C)CC(C)(C)CO)C1 (centres undefined) | 246 | 6 | 0 | 1 | -20 | 0 | nt | nt
C[C@H](CO)N1C[C@H](C)[C@H](CN(C)Cc2ccc(Cl)c(Cl)c2)Oc2c(NC(=O)Nc3cccc4ccccc34)cccc2C1=O | nt | nt | 0 | nt | nt | nt | nt | nt
CC(C)CCNC(=O)CCC(=O)NNc1nc2ccccc2c2nc(-c3ccccc3)nn12 | 310 | -4 | 0 | 3 | 63* | -4 | -2 | 3
COc1ccc(CCC(C)NC2CCCCCCC2)cc1 (centres undefined) | 173 | 1 | 0 | 1 | 64* | -2 | 19 | 9
Cc1noc(C)c1NC(=O)Nc1cccc2c1O[C@@H](CN(C)C(=O)Nc1cccc3ccccc13)[C@@H](C)CN([C@@H](C)CO)C2=O | nt | nt | 0 | nt | nt | nt | nt | nt
O=C(NCc1cccnc1)C(=O)NCC(c1ccco1)N1CCOCC1 (centres undefined) | 415 | 5 | 0 | 1 | 19 | 0 | nt | nt
CCOC(=O)c1cc2c(ccn2C)n1Cc1ccc(Cl)cc1 | 646 | 8 | 0 | 5 | 54* | -4 | -9 | -2
COc1ccc(S(=O)(=O)N2CCCCC2)cc1NC(=O)c1ccc(=O)[nH]c1 | 198 | -2 | 0 | 0 | 9 | -5 | 7 | 6
O=C(Cn1c(CO)nc2ccccc21)NCCc1ccc(F)cc1 | 506 | -3 | 0 | 1 | 8 | 1 | nt | nt
Cc1cc(NC(=O)c2c(F)cccc2F)n(-c2nc3ccccc3[nH]2)n1 | 465 | -3 | nt | 18 | 13 | -6 | 11 | -4
COc1cccc(C(=O)OCC(=O)c2c(N)n(C)c(=O)n(C)c2=O)c1 | 365 | 3 | 0 | 2 | 2 | -1 | -10 | -4
Cc1ccccc1NS(=O)(=O)c1ccc(C(=O)NCC(c2ccccc2)N(C)C)cc1 (centres undefined) | 335 | 2 | 0 | 2 | 9 | -2 | nt | nt
COc1cc2nc(SCc3ccc(C(F)(F)F)cc3)n(Cc3cccs3)c(=N)c2cc1OC | 190 | 7 | nt | 5 | 5 | -2 | nt | nt
COc1ccc(NC(=O)/C(C#N)=C\C=C\c2ccco2)cc1 | 139 | -2 | 0 | 2 | 72* | -5 | -11 | 2
c1ccc(CCNCC2COc3ccccc3O2)cc1 (centres undefined) | 225 | -5 | 0 | -1 | 55* | -1 | -11 | 0
O=[N+]([O-])c1ccccc1S(=O)(=O)N1CCc2ccccc2C1 | 889 | 0 | 0 | 2 | -21 | -1 | nt | nt
CCc1ccc(C(=O)OCC(=O)c2c(N)n(CC(C)C)c(=O)n(C)c2=O)cc1 | i | 1 | 0 | 6 | -13 | -3 | -3 | -2
C[C@@H]1CCCCO[C@@H](CN(C)C(=O)c2ccncc2)[C@@H](C)CN([C@H](C)CO)C(=O)c2cc(NC(=O)c3ccccc3)ccc2O1 | nt | nt | 0 | nt | nt | nt | nt | nt
Cc1ccccc1N(C(=O)c1snc(C(N)=O)c1N)C(C(=O)NCC1CCCO1)c1ccc(N(C)C)cc1 (centres undefined) | i | -1 | 0 | 0 | 13 | 0 | nt | nt
Cc1ccc2cc(CN(CCCN3CCOCC3)C(=O)NC3CCCCC3)c(=O)[nH]c2c1C | 229 | 2 | nt | -2 | -4 | -4 | 1 | -10
O=C(Cc1ccc([N+](=O)[O-])cc1)Nc1cc(C(F)(F)F)cc(C(F)(F)F)c1 | 280 | 0 | 0 | -1 | -1 | -3 | nt | nt
CCOc1ncccc1C(=O)Nc1cc(S(=O)(=O)N2CCCCC2)ccc1OC | 202 | -6 | 0 | 0 | 24 | 1 | -5 | 29
Cc1noc(C)c1C(=O)OCC(=O)c1c(N)n(CC(C)C)c(=O)n(C)c1=O | 250 | 1 | nt | 0 | -4 | 3 | 1 | -8

Bioassay records: PubChem, several laboratories
